T cruzi growth-1 – T. cruzi proliferation inhibition; T. cruzi beta-gal in NIH3T3, GalScreen luminescence, 90 h; inhibition, % at 8.34 µM; actives 5.9% (n = 77,000);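 active = mean inhibition above about 93%, with at least 55% of replicates each passing it, limit read from the data, passing the limit was not always enough; inconclusive = only one of those two conditions holds; inactive = neither condition holds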
KDM4C inh – blocks human GASC-1 (KDM4C) demethylase activity; inhibition, % at 12.5 µM; actives 0.15% (n = 96,000); GST-KDM4C 2-372, H3K9me3 peptide, LANCE TR-FRET; AID 720574; Q9H3R0;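 active = mean replicate inhibition above about 25%, with at least 55% of replicates also reaching it, limit read from the data, passing the limit was not always enough; inconclusive = only one of those two conditions met; inactive = neither condition met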
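System – N-terminal GST-fused human GASC-1 (KDM4C) fragment, residues 2-372 · Input – enzyme final amount 10 nM · Technique – LANCE TR-FRET, Eu antibody, ULight-streptavidin, EDTA, ex 340 nm, em 618/671 nm · Medium – HEPES buffer, pH 7.5, plus ascorbate · Incubation – enzyme reaction 30 min, then detection 60 min, both room temperature · Reagent – H3K9me3 peptide with Fe(II)/2OG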
IDH1 mut inh – inhibitors of human IDH1 R132H. AID 624101. O75874. actives 0.18% (n = 70,000). IDH1 R132H reductase, diaphorase/resazurin fluorescence, 60 min. inhibition, % at 10 µM; in the data active = inhibition above about 34%; inconclusive = no clear call, values can overlap the other calls; inactive = below about 11%;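 note: 0% = DMSO and 100% = no enzyme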
Target sequence (O75874 whole entry R132H): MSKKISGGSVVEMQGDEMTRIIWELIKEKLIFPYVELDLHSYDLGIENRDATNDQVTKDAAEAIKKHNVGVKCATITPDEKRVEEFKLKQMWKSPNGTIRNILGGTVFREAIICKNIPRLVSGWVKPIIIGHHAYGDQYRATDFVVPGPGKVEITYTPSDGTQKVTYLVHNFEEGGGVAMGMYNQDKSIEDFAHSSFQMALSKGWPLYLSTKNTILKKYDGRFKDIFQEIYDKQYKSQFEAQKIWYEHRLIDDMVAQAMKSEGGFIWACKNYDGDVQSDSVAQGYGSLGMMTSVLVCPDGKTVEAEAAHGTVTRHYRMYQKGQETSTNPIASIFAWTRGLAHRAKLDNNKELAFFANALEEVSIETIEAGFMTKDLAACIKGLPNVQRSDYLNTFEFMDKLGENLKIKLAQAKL
T cruzi growth-2 – blocks T. cruzi growth in NIH3T3 host cells; shares compounds with T cruzi growth-1; T. cruzi beta-gal in NIH3T3, GalScreen luminescence, 90 h; inhibition, % at 8.35 µM; actives 72% (n = 5,600); AID 651739;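 active = mean replicate inhibition above about 95% and at least 55% of replicates individually reaching it, limit read from the data; inconclusive = only one of the two criteria is met; inactive = neither criterion is met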
T cruzi growth-3 – inhibitors of T. cruzi proliferation. shares compounds with T cruzi growth-1. T. cruzi beta-gal in NIH3T3, GalScreen luminescence, 90 h. inhibition, % at 2.09 µM. actives 21% (n = 5,600);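 active = mean inhibition above about 95%, with at least 55% of replicates also reaching it, limit read from the data; inconclusive = meets just one of the two conditions; inactive = meets neither condition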;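 note: plate controls were neutral control median for no effect and positive control median for full effect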
NIH3T3 tox – cytotoxicity in mouse NIH/3T3 fibroblasts. actives 14% (n = 5,600). shares compounds with T cruzi growth-1. cytotoxicity (signal decrease), % at 8.35 µM. NIH/3T3 viability, CellTiter-Glo ATP luminescence, 90 h;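 active = mean signal decrease across replicates above about 35% based on untreated-well scatter, with enough replicates individually passing, limit read from the data; inconclusive = no rule stated though some were filed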;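 note: 0% = median of neutral control wells and 100% = median of positive control wells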
NIH3T3 tox 2 – kills mouse NIH/3T3 fibroblasts; shares compounds with T cruzi growth-1; NIH/3T3 viability, CellTiter-Glo ATP luminescence, 90 h; actives 56% (n = 5,600); inhibition, % at 24.9 µM; AID 651744;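 active = mean loss of cell viability signal at or above a set limit, and enough replicates individually reaching it; inconclusive = meets only the mean limit or only the replicate share; inactive = meets neither condition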;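 note: 0% = median of neutral control wells and 100% = median of positive control wells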
The depositor's hits bear a star; ? = inconclusive; / = not tested or not shown. Shown is part of a subset that was picked to be rich in hits.

SMILES	T cruzi growth-1	KDM4C inh	IDH1 mut inh	T cruzi growth-2	T cruzi growth-3	NIH3T3 tox	NIH3T3 tox 2
C[C@@H]1CCCCO[C@H](CN(C)C(=O)Nc2cccc3ccccc23)[C@H](C)CN([C@@H](C)CO)C(=O)c2cc(NC(=O)Nc3ccc(C(F)(F)F)cc3)ccc2O1	108.6*	-0.7	-2.5	111.2*	112.8*	6.5	12.3
CCCC#Cc1ccc([C@H]2[C@@H](C#N)N(C(=O)C3CCC3)[C@@H]2CO)cc1	98.5*	-1.1	/	101.7*	99.7*	-24.9	-7.2
C[C@H](CO)N1C[C@H](C)[C@H](CN(C)Cc2ccncc2)OCCCC[C@H](C)Oc2ccc(NC(=O)Nc3cccc4ccccc34)cc2C1=O	89.1	-0.1	-30.6	/	/	/	/
CCS(=O)(=O)Nc1ccc2c(c1)C(=O)N(C)C[C@H](OC)[C@H](C)CN(C(=O)C1CC1)[C@H](C)CO2	/	-0.4	0.1	/	/	/	/
CN1c2ccc(-c3cccc(F)c3)cc2[C@@H]2[C@@H](CCN2S(=O)(=O)c2cccc(F)c2)[C@@H]1CO	101.7*	-5.6	/	97.5*	77.3	58.8*	105.4*
COCC(=O)Nc1ccc2c(c1)C(=O)N(C)C[C@@H](OC)[C@H](C)CN(Cc1cc(F)ccc1F)[C@H](C)CO2	26.0	0.0	-0.2	/	/	/	/
Cc1ccc(S(=O)(=O)N(C)C[C@@H]2OCCCC[C@@H](C)Oc3ccc(NC(=O)NC4CCCCC4)cc3C(=O)N([C@H](C)CO)C[C@H]2C)cc1	98.8*	-0.5	-0.5	108.9*	70.9	-20.2	-18.6
COC(=O)c1ccc(NC(=O)C2Cc3ccccc3CN2S(=O)(=O)c2ccc(F)cc2)cc1 (stereo not given)	/	/	0.5	/	/	/	/
CCC(=O)N(C)C[C@@H]1Oc2cc(C#CCC3CCCC3)ccc2S(=O)(=O)N([C@@H](C)CO)C[C@H]1C	128.8*	-5.6	-0.1	108.8*	77.0	8.9	104.1*
CCCNC(=O)N(C)C[C@H]1Oc2cc(C#CCC(C)C)ccc2S(=O)(=O)N([C@@H](C)CO)C[C@@H]1C	105.9*	-1.7	-2.8	100.1*	30.7	16.1	28.1*
Cc1noc(C)c1S(=O)(=O)N(C)C[C@H]1OCCCC[C@@H](C)Oc2ccc(NC(=O)Nc3ccc(C(F)(F)F)cc3)cc2C(=O)N([C@@H](C)CO)C[C@@H]1C	99.5*	-0.2	2.0	105.8*	116.3*	30.2	34.6*
CCNC(=O)C[C@@H]1C=C[C@@H](NC(=O)NC2CCCCC2)[C@H](CO)O1	/	0.3	0.1	/	/	/	/
C[C@H]1CN([C@@H](C)CO)C(=O)Cc2cc(NC(=O)c3ccncc3)ccc2O[C@H]1CN(C)Cc1ccc(Oc2ccccc2)cc1	97.0*	-2.4	0.0	97.5*	47.9	33.3	104.3*
CN(C[C@@H]1N[C@H](CO)[C@H]1c1ccccc1)C(=O)c1ccccn1	79.0	4.5	/	/	/	/	/
C[C@@H]1CCCCO[C@H](CN(C)C(=O)C2CCCCC2)[C@@H](C)CN([C@@H](C)CO)C(=O)c2cc(NS(=O)(=O)c3cn(C)cn3)ccc2O1	-59.1	-2.3	-0.2	/	/	/	/
C[C@H](CO)N1C[C@H](C)[C@@H](CN(C)Cc2ccncc2)Oc2cc(C3=CCCCC3)ccc2S1(=O)=O	115.5*	-0.2	/	103.2*	102.3*	51.8*	104.8*
CCCNC(=O)C[C@H]1CC[C@H]2[C@@H](COC[C@H](O)CN2C(=O)Nc2ccccc2OC)O1	117.4*	0.7	/	97.4*	-0.1	-7.9	-10.1
C[C@H]1CCCCO[C@H](CN(C)Cc2ccc3c(c2)OCO3)[C@@H](C)CN([C@@H](C)CO)C(=O)c2cc(NS(=O)(=O)c3cccs3)ccc2O1	45.0	0.2	-11.5	/	/	/	/
Cc1cccc(S(=O)(=O)N2CCCCN3[C@@H](CO)[C@H](c4ccc(C#C[C@@H](C)O)cc4)[C@@H]3C2)c1	82.5	-0.1	/	/	/	/	/
CCS(=O)(=O)N1[C@H](CO)[C@H](c2ccc(-c3cccc(F)c3)cc2)[C@@H]1C#N	41.3	1.1	/	/	/	/	/
Cc1ccc(S(=O)(=O)N(C)C[C@@H]2OCCCC[C@@H](C)Oc3ccc(NC(=O)NC4CCCCC4)cc3C(=O)N([C@@H](C)CO)C[C@@H]2C)cc1	61.2	-0.1	/	/	/	/	/
C[C@@H]1CN([C@H](C)CO)S(=O)(=O)c2ccc(C#CC3CC3)cc2O[C@@H]1CN(C)Cc1cccc(F)c1	/	-0.4	-1.7	/	/	/	/
COc1ccc(S(=O)(=O)N(C)C[C@@H]2Oc3ccc(NC(=O)Cc4cn(C)c5ccccc45)cc3C(=O)N([C@H](C)CO)C[C@@H]2C)cc1	100.9*	-4.4	-9.7	97.3*	20.4	10.3	63.5*
O=C(NCCCN1CCOCC1)[C@@H]1[C@@H](CO)[C@@H]2Cn3c(ccc(C4=CCCC4)c3=O)[C@H]1N2	?	-0.1	/	51.5	10.9	16.8	-4.1
Cc1noc(C)c1S(=O)(=O)N(C)C[C@@H]1OCCCC[C@H](C)Oc2ccc(NC(=O)Nc3ccc(C(F)(F)F)cc3)cc2C(=O)N([C@H](C)CO)C[C@@H]1C	103.6*	-0.9	/	104.5*	113.3*	18.4	7.8
SMILES	T cruzi growth-1	KDM4C inh	IDH1 mut inh	T cruzi growth-2	T cruzi growth-3	NIH3T3 tox	NIH3T3 tox 2
CC1=C(C(=O)OCc2ccccc2)C2(O)C(=O)c3ccccc3C2(O)N1 (stereo not given)	/	/	-0.1	/	/	/	/
CCC(=O)Nc1ccc2c(c1)C(=O)N(C)C[C@@H](OC)[C@@H](C)CN(CC1CCOCC1)[C@@H](C)CO2	17.5	-0.9	/	/	/	/	/
O=C(CCCCCCC(=O)Nc1ccccc1O)N/N=C/c1cccc(O)c1	/	/	-0.3	/	/	/	/
COc1ccc(S(=O)(=O)N(C)C[C@H]2OCCCC[C@@H](C)Oc3ccc(NC(=O)Nc4ccccc4)cc3C(=O)N([C@H](C)CO)C[C@@H]2C)cc1	-53.2	0.2	/	/	/	/	/
O=C(CN1CCOCC1)N1CCCCN2[C@H](CO)[C@@H](c3ccc(-c4ccccc4)cc3)[C@H]2C1	-9.0	0.3	/	/	/	/	/
CC(C)NC(=O)N[C@@H]1CC[C@H](CCNC(=O)C2CCC2)O[C@@H]1CO	/	-1.7	0.2	/	/	/	/
CCCNC(=O)Nc1ccc2c(c1)OC[C@H](C)N(Cc1ccncc1)C[C@H](C)[C@H](OC)CN(C)C2=O	/	-2.1	/	/	/	/	/
Cc1noc(C)c1NC(=O)N(C)C[C@H]1Oc2c(NC(=O)NC3CCCCC3)cccc2C(=O)N([C@@H](C)CO)C[C@H]1C	7.0	-3.8	-1.1	/	/	/	/
C[C@@H]1CN([C@H](C)CO)S(=O)(=O)c2ccc(-c3ccccc3)cc2O[C@H]1CN(C)C(=O)Nc1ccccc1F	3.2	4.9	0.0	/	/	/	/
O=C(Nc1ccccc1F)N1CCCCN2[C@H](C1)[C@@H](c1ccc(/C=C/c3ccccc3)cc1)[C@@H]2CO	83.8	-1.7	/	/	/	/	/

Compound activity (PubChem BioAssay)
